The subject of series [1] is SH-SY5Y. Put plainly: Neuroprotective activity in human SH-SY5Y cells assessed as protection against rotenone-oligomycin-induced toxicity at 3 uM preincubated for 24 hrs before rotenone-oligomycin addition measured after 24 hrs by lactate dehydrogenase release assay. Type of series: functional. In outline:
(§1)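 Pre-incubation: compound given to cells (10^5/well, serum-free DMEM) for 24 h. Medium then replaced with fresh medium holding compound plus rotenone 30 µM and oligomycin A 10 µM for another 24 h. LDH release read. Protection = 100 minus normalized toxin-induced LDH release above basal. Mean of 4 independent experiments in triplicate.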

Series [2] deals with SH-SY5Y. Put plainly: Neuroprotective activity in human SH-SY5Y cells assessed as protection against rotenone-oligomycin-induced toxicity at 3 uM co-incubated with rotenone-oligomycin measured after 24 hrs by lactate dehydrogenase release assay. Format: functional. Put shortly: (§2)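 Co-incubation: cells (10^5/well, serum-free DMEM) given compound together with rotenone 30 µM plus oligomycin A 10 µM for 24 h. Cell death by LDH release. Protection: basal LDH subtracted from toxin-induced release, normalized to 100%, then subtracted from 100. Mean of 4 independent experiments in triplicate.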

Series [3] concerns SH-SY5Y. Put plainly: Antioxidant activity in human SH-SY5Y cells assessed as rotenone-oligomycin-induced sequestering of mitochondrial free radicals at 0.3 uM after 120 mins using DCFH-DA by fluorescence microplate reader analysis. Type of series: functional. Put shortly: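 Intracellular ROS probe: cells grown to confluence, loaded with 10 µM DCFH-DA for 45 min, basal fluorescence read. Rotenone 30 µM, oligomycin A 10 µM and compound 0.3 µM then added together at t = 0. Fluorescence change read after 120 min (ex 485/em 520 nm). Trolox 0.3 µM served as positive control. Mean of 3 independent experiments.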

Another series has as its target Cholinesterase (Equus caballus, UniProt P81908). Put plainly: Inhibition of horse serum BuChE using butyrylthiocholine as substrate by UV spectroscopic analysis.
Series [4] in a line: Permeability of the compound by PAMPA. Format: physicochemical. The conditions noted are these: read-out: permeability. In outline: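 PAMPA-BBB: filter impregnated with porcine brain lipid in dodecane (20 mg/mL). Compound at 100 µg/mL in PBS pH 7.4:ethanol 70:30 in donor. Acceptor held PBS:ethanol 70:30. Incubated 240 min at 25 °C. Acceptor concentration read by UV-Vis at five wavelengths, in four wells, at least three runs. Mean ± SD. 10 reference drugs validated each run.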

The nature of series [5]: Cytotoxicity against human SH-SY5Y cells assessed as cell viability at 3 uM after 24 hrs by lactate dehydrogenase release assay. Format: cell-based. The conditions noted are these: read-out: Activity. Put shortly: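 Cells plated at 10^5 per well at least 48 h beforehand, in serum-free DMEM, before confluence. Exposed to compound at 3 µM for 24 h. LDH released to medium measured by colorimetric kit (492/620 nm), expressed as extracellular versus total LDH.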

The subject of series [6] is SH-SY5Y. Put plainly: Neuroprotective activity in human SH-SY5Y cells assessed as protection against rotenone-oligomycin-induced toxicity at 0.3 uM preincubated for 24 hrs before rotenone-oligomycin addition measured after 24 hrs by lactate dehydrogenase release assay. Type of series: functional. Put shortly: as §1
In series [7] the test system is SH-SY5Y. Put plainly: Neuroprotective activity in human SH-SY5Y cells assessed as protection against rotenone-oligomycin-induced toxicity at 1 uM preincubated for 24 hrs before rotenone-oligomycin addition measured after 24 hrs by lactate dehydrogenase release assay. Type of series: functional. Put shortly: as §1
Series [8] relates to SH-SY5Y. Put plainly: Neuroprotective activity in human SH-SY5Y cells assessed as protection against rotenone-oligomycin-induced toxicity at 0.3 uM co-incubated with rotenone-oligomycin measured after 24 hrs by lactate dehydrogenase release assay. Format: functional. Put shortly:
as §2

The subject of series [9] is SH-SY5Y. Put plainly: Neuroprotective activity in human SH-SY5Y cells assessed as protection against rotenone-oligomycin-induced toxicity at 1 uM co-incubated with rotenone-oligomycin measured after 24 hrs by lactate dehydrogenase release assay. Format: functional. In outline: as §2
Series [10] relates to SH-SY5Y. Put plainly: Inhibition of calcium channel in human SH-SY5Y cells assessed as blockade of K+-evoked cytosolic calcium increase at 3 uM after 15 mins using Fluo-4/AM by fluorescence microplate reader analysis. Format: cell-based. In outline:
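Confluent cells loaded with Fluo-4/AM 4 µM for 1 h at 37 °C, washed twice in Krebs-Hepes, then 15 min at room temperature. Compound (3 µM) applied 10 min before K+ raised to 70 mM final. Triton X-100 (5%) and MnCl2 (1 mM) gave maximal and basal fluorescence. Nifedipine 3 µM as positive control. Mean of 3 experiments.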

Chain of Cholinesterase (P81908 whole entry): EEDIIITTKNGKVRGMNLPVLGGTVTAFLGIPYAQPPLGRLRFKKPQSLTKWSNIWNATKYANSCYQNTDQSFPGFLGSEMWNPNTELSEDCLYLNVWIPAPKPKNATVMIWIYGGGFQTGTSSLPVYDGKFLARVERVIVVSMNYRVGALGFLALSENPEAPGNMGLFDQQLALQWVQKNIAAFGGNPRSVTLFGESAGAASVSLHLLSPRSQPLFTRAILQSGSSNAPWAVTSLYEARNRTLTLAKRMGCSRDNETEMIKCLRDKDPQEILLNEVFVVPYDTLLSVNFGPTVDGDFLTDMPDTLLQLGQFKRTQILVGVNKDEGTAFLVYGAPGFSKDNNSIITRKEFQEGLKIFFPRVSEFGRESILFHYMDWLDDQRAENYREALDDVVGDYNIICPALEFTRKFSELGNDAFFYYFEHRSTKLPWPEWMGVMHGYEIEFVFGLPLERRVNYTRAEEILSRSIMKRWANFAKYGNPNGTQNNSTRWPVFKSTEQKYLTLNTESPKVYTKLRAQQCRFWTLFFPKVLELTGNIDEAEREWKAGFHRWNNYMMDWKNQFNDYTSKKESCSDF

`Cc1c(C)c2c(c(C)c1O)CCC(C)(C(=O)O)O2` (stereo unspecified) [TROLOX]: the Activity in the series with SH-SY5Y [1] came to 56.1%; in the series with SH-SY5Y [2] it was 55.7%; with SH-SY5Y [3], 22.3%.

The IC50 is the concentration at which inhibition is half-maximal. For the molecule `O=C(CN1CCCCC1)n1c2ccccc2sc2cccc(Cl)c2n1C(=O)CN1CCCCC1`, the IC50 at Cholinesterase is 0.9 µM. Also, the Papp in [4] is 7.3 ×10⁻⁶ cm/s. For the same molecule, in series [5], the viability at 24 h, 3 µM came to 100%. Also, the Activity in the series on SH-SY5Y [6] is 90.5%; in the series with SH-SY5Y [7], 83.9%; in the series on SH-SY5Y [1], 83.4%; in the series with SH-SY5Y [8] it was 43.3%; in the series with SH-SY5Y [9], 38.2%; in the series with SH-SY5Y [2], 35.6%.

A word on the inhibition: it is the relative decrease from the control value, in per cent. With `CC(=O)n1c2ccccc2sc2cc(Cl)ccc2n1C(C)=O`, at Cholinesterase, the IC50 was > 100 µM. In series [4], the Papp came out at 10.1 ×10⁻⁶ cm/s. The viability at 24 h, 3 µM in series [5] came to 100%. In addition, the Activity with SH-SY5Y [6] is on record as 64.8%; in the series on SH-SY5Y [7], 76.6%; in the series on SH-SY5Y [1], 81.5%; with SH-SY5Y [8], 49%; in the series with SH-SY5Y [9], 59.2%; with SH-SY5Y [2] it was 63.2%. Further, in the series with SH-SY5Y [3], the Activity came out at 24.3%. Further, in the series with SH-SY5Y [10], the inhibition came out at 21.5%.

Turning to `COC(=O)C1=C(C)NC(C)=C(C(=O)OC)C1c1ccccc1[N+](=O)[O-]`, the inhibition in the series on SH-SY5Y [10] was 47.9%.

`CC(=O)n1c2ccccc2sc2cc(C(F)(F)F)ccc2n1C(C)=O`: the IC50 against Cholinesterase is > 100 µM. Further, in series [4], the Papp came to 4 ×10⁻⁶ cm/s. For the same molecule, the viability at 24 h, 3 µM in series [5] was determined as 100%. Moreover, the Activity with SH-SY5Y [6] is 76.4%; with SH-SY5Y [7], 91.1%; in the series on SH-SY5Y [1], 92.2%; in the series on SH-SY5Y [8], 20.7%; in the series on SH-SY5Y [9], 35%; with SH-SY5Y [2] it was 35.8%.

`O=C(CCN1CCCC1)n1c2ccccc2sc2ccc(Cl)cc2n1C(=O)CCN1CCCC1`: the IC50 against Cholinesterase was > 100 µM. Besides, the Papp in series [4] was 3.7 ×10⁻⁶ cm/s. Further, the viability at 24 h, 3 µM in series [5] was determined as 100%. In addition, the Activity in the series with SH-SY5Y [6] is on record as 99.3%; in the series with SH-SY5Y [7], 94.6%; in the series with SH-SY5Y [1], 92.4%; in the series with SH-SY5Y [8], 40.7%; in the series on SH-SY5Y [9], 45.9%; with SH-SY5Y [2] it was 32.7%.

With `CN(C)CCC(=O)n1c2ccccc2sc2ccc(Cl)cc2n1C(=O)CCN(C)C`, on Cholinesterase, the IC50 was 0.7 µM. For the same molecule, the Papp in series [4] was 14.2 ×10⁻⁶ cm/s. Moreover, in [5], the viability at 24 h, 3 µM turned out to be 100%. Moreover, the Activity in the series with SH-SY5Y [6] came to 75.9%; in the series on SH-SY5Y [7], 92.1%; with SH-SY5Y [1], 96.1%; with SH-SY5Y [8], 8.1%; in the series with SH-SY5Y [9], 20.4%; in the series on SH-SY5Y [2] it was 15.9%.

As to `CN1CCN(CC(=O)n2c3ccccc3sc3ccc(Cl)cc3n2C(=O)CN2CCN(C)CC2)CC1`, the IC50 at Cholinesterase was > 100 µM. Also, in series [4], the Papp turned out to be 5.9 ×10⁻⁶ cm/s. Also, the viability at 24 h, 3 µM in [5] amounted to 100%. Also, the Activity in the series with SH-SY5Y [6] is recorded as 86%; in the series on SH-SY5Y [7], 96.4%; with SH-SY5Y [1], 97.5%; in the series on SH-SY5Y [8], 50.6%; with SH-SY5Y [9] it was 42.6%; in the series on SH-SY5Y [2], 35.7%. The Activity in the series with SH-SY5Y [3] was 24.3%. The inhibition in the series on SH-SY5Y [10] came out at 9.3%.

Take `Clc1ccc2c(c1)Sc1ccccc1N=N2`: the IC50 against Cholinesterase was > 100 µM. For the same molecule, the Papp in series [4] was 12.3 ×10⁻⁶ cm/s. In addition, in [5], the viability at 24 h, 3 µM was 100%. The Activity is 90.3% in the series on SH-SY5Y [6]; 90.2% with SH-SY5Y [7]; 84.4% in the series with SH-SY5Y [1]; 40.5% in the series on SH-SY5Y [8]; 31.4% in the series on SH-SY5Y [9]; 38.8% in the series with SH-SY5Y [2].

`CC(=O)n1c2ccccc2sc2ccc(Cl)cc2n1C(C)=O`: the IC50 against Cholinesterase was > 100 µM. Further, the Papp in series [4] worked out at 12.3 ×10⁻⁶ cm/s. The viability at 24 h, 3 µM in series [5] worked out at 100%. Besides, the Activity is reported as 79.8% in the series on SH-SY5Y [6]; 88.9% in the series on SH-SY5Y [7]; 91.1% in the series on SH-SY5Y [1]; 9.3% in the series on SH-SY5Y [8]; 38.3% in the series with SH-SY5Y [9]; 38.3% with SH-SY5Y [2].

As for `CC(=O)n1[nH]c2ccc([N+](=O)[O-])cc2sc2ccccc21`, the IC50 against Cholinesterase was > 100 µM. Also, the Papp in series [4] came to 3.9 ×10⁻⁶ cm/s. In series [5], the viability at 24 h, 3 µM amounted to 100%. Moreover, the Activity is reported as 83.8% in the series with SH-SY5Y [6]; 75.8% in the series on SH-SY5Y [7]; 72.7% with SH-SY5Y [1]; 26.2% in the series on SH-SY5Y [8]; 27.8% in the series on SH-SY5Y [9]; 21.9% with SH-SY5Y [2].

On to `O=C(CCN1CCCCC1)n1c2ccccc2sc2ccc(Cl)cc2n1C(=O)CCN1CCCCC1`, for which, at Cholinesterase, the IC50 was > 100 µM. For the same molecule, the Papp in [4] was found to be 5.3 ×10⁻⁶ cm/s. Besides, the viability at 24 h, 3 µM in series [5] was determined as 100%. Moreover, the Activity is recorded as 84.6% in the series with SH-SY5Y [6]; 90.4% with SH-SY5Y [7]; 96.4% with SH-SY5Y [1]; 53% in the series on SH-SY5Y [8]; 55.4% in the series on SH-SY5Y [9]; 63% in the series on SH-SY5Y [2]. The Activity with SH-SY5Y [3] was 18.8%. Besides, the inhibition in the series with SH-SY5Y [10] was 16.2%.

Take `COc1ccc2c(c1)sc1ccccc1n(C(C)=O)n2C(C)=O`: on Cholinesterase, the IC50 is > 100 µM. For the same molecule, the Papp in [4] turned out to be 12.6 ×10⁻⁶ cm/s. In series [5], the viability at 24 h, 3 µM was 100%. The Activity in the series with SH-SY5Y [6] is given as 89.7%; in the series with SH-SY5Y [7], 97%; in the series with SH-SY5Y [1], 95.7%; in the series on SH-SY5Y [8] it was 49.9%; in the series with SH-SY5Y [9], 50.1%; in the series on SH-SY5Y [2], 53.8%. The Activity with SH-SY5Y [3] is on record as 21.6%. In addition, the inhibition in the series on SH-SY5Y [10] worked out at 13.1%.

(Values after ChEMBL document CHEMBL3259644, “Dibenzo[1,4,5]thiadiazepine: a hardly-known heterocyclic system with neuroprotective properties of potential usefulness in the treatment of neurodegenerative diseases” (Eur J Med Chem, 2014).)
